From PubChem BioAssay
Only some compounds are listed: those with a hit (about 1.8% of all), similar ones and a draw of the others.
CHRM5 PAM: potentiates acetylcholine response at human M5 receptor | activation, % at 3 µM | P08912 | actives 0.3% (n = 360,000) | CHO-K1 hM5, Fluo-8 calcium, ACh EC20 PAM; 0% = ACh EC20, 100% = ACh EC100 | AID 624038;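 active = activation above the run cutoff, the mean activation of all test compounds plus 3 SD, cut at about 18% in these data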
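Probe or stimulus: acetylcholine, EC20 level; Assay system: human M5 receptor in CHO-K1 cells; Schedule: compound preincubation 140 s before EC20 acetylcholine addition; Technique: intracellular calcium via Fluo-8 fluorescence; Dosing: single-point, 3 µM nominal; Read-out basis: percent activation from peak-over-basal fluorescence ratio, scaled EC20-to-EC100 acetylcholine; Repeats: one well per compound, no replicates.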
M4 PAM: potentiates acetylcholine response at human M4 receptor; P08173; CHO-K1 hM4/Gqi5, Fluo-8 calcium fluorescence, ACh EC20; 0% = ACh EC20, 100% = maximal ACh; activation, % at 3 µM; actives 0.4% (n = 360,000);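 active = activation above its plate's cutoff, the mean activation of sample wells plus 3 SD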
Target sequence (P08173 whole entry, looked up): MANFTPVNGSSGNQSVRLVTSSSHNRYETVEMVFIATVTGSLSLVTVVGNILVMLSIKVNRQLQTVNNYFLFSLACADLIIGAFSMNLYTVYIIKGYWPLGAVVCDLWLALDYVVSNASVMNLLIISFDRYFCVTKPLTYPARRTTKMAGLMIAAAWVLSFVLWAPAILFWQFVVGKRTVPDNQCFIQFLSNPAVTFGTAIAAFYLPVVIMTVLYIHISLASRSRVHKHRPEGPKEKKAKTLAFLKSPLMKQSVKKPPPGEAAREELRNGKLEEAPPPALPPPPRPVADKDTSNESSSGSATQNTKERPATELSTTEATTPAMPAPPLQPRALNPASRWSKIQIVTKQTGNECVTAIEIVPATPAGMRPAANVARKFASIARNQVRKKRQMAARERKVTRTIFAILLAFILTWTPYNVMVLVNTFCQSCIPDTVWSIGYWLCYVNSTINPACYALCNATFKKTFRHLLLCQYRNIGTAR
M4 antag: CHRM4 antagonism in calcium assay | CHO-hM4 cells, ACh EC80, Fluo-8 calcium fluorescence | actives 0.73% (n = 360,000) | inhibition, % at 3 µM | AID 624125 | P08173;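 active = inhibition above its plate's cutoff, the mean inhibition of sample wells plus 3 SD, cut at about 27% in these data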;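 also: 0% = acetylcholine EC80 with DMSO and 100% = DMSO without agonist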
M5 ag: agonists of human muscarinic M5 receptor (CHRM5); actives 0.19% (n = 360,000); CHO-K1 hM5 cells, Fluo-8 calcium fluorescence; 0% DMSO wells, 100% maximal acetylcholine response; P08912; activation, % at 3 µM;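 active = activation above the run's mean over test compounds plus 3 SD, cut at about 23% in these data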;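 also: signal is peak over basal fluorescence ratio across the kinetic read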
CHRM4 agonist: agonists of human muscarinic M4 receptor (CHRM4) | activation, % at 3 µM | CHO-K1 hM4/Gqi5, Fluo-8 calcium fluorescence; vehicle 0%, full acetylcholine response 100% | P08173 | actives 0.14% (n = 360,000);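 active = activation above the run mean over all test wells plus 3 SD, cut at about 32% in these data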;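 also: peak over basal fluorescence ratio per well then scaled between controls; 0% = DMSO wells and 100% = acetylcholine at EC100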
M5 antag: blocks acetylcholine activation of human M5 receptor. P08912. CHO-hM5 cells, Fluo-8 calcium fluorescence, ACh EC80. inhibition, % at 3 µM. actives 0.59% (n = 360,000). AID 624040;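 active = inhibition above a per-plate cutoff, the mean of that plate's test compounds plus 3 SD, cut at about 27% in these data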;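 also: 0% = acetylcholine EC80 with DMSO and 100% = DMSO without agonist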
Starred values were filed as active, the others as inactive; ! = a repeat was not active.

SMILES	CHRM5 PAM	M4 PAM	M4 antag	M5 ag	CHRM4 agonist	M5 antag
O=C(N/N=C/C(Br)=C\c1ccccc1)c1cccs1	23*	-1	-4	6	2	-29
O=C(CCn1ccc2cc(S(=O)(=O)N3CCCC3)ccc21)NCCc1ccccc1	26*	-2	6	1	5	29*
NC(=O)CC(NC(=O)Cc1cccc2ccccc12)c1ccc(NC2CCCC2)c([N+](=O)[O-])c1 (centres undefined)	-2	3	1	2	1	3
CC1CCCCN1C(=O)CSc1nc(N)nc(N)n1 (centres undefined)	-4	26*	-6	0	1	10
O=C1c2ccccc2C(Nc2cccnc2)N1Cc1ccccc1 (centres undefined)	-12	-15	29*	0	14	5
COc1ccc(-c2cc(C(F)(F)F)nc(S(=O)(=O)CCCC(=O)Nc3cccc(O)c3)n2)cc1OC	-11	-5	9	-1	17	27*
Cc1ccc2nc(-c3ccc(N)cc3)sc2c1	6	13*	2	2	1	-2
Cc1ccc(-c2nn(-c3ccc(F)cc3)cc2C(=O)N(C)CC(=O)Nc2ccc(N3CCOCC3)cc2)cc1	2	-6	-2	1	1	1
CCOc1ccc(CNC(=O)CCS(=O)(=O)c2ccc3c(c2)NC(=O)CO3)cc1OC	-5	2	-2	-4	3	12
C[N+](C)(C)C/C=C1/COCO1	-16	-3	9	100*	42*	92*
OC1(c2cccs2)CN(c2ccc(Cl)cc2)C2=[N+]1CCCC2 (centres undefined)	-32	-24	30*	-18	1	29*
CC(=O)/C=C1\SC(CC(=O)O)C(=O)N1c1ccccc1 (centres undefined)	12	22*	-12	-1	1	-8
COC(=O)[C@H]1[C@@H](C)N(Cc2ccccc2)C(=O)N[C@H]1c1cccc(C(F)(F)F)c1	19*	12	-11	5	4	-4
Oc1ccc(Cl)cc1/C=N/c1nccs1	-1	4	7	-2	1	-4
CC1CNCCN1S(=O)(=O)c1cccc2cnccc12 (centres undefined)	-19	-2	-5	52*!	6	4
COc1ccc(N2C(=O)CS(=O)C(c3ccccc3)C2=O)cc1 (centres undefined)	5	-2	1	0	0	-7
CN(C)S(=O)(=O)c1ccc2c(c1)c(=O)c(C(=O)N1CCN(c3ccccn3)CC1)cn2C	-6	6	-8	1	0	4
C[C@H](NC(=O)c1ccccc1Cl)C(=O)Nc1ccccc1F	0	-21	75*	-2	-5	11
O=C1NC[C@H](CCCCN2C[C@H](Cc3ccc(O)cc3)N(CCc3ccccc3)C(=O)C2=O)N(CCc2ccc(O)cc2)C1=O	-6	14	-11	2	2	3
COc1ccc(-c2noc(CCCCC(=O)N3CCN(c4cc(C)ccc4C)CC3)n2)cc1	-13	-11	30*	7	8	32*
CS/C(=N/S(=O)(=O)c1ccc(C)cc1)c1ccccc1	9	24*	-7	1	2	-3
CCOC(=O)c1ccccc1NC(=O)COC(=O)CSc1ccccc1	2	21*	-4	-1	0	-2
O=C(CSc1nc2ccccc2c(=O)n1-c1ccc(F)cc1)Nc1cc(S(=O)(=O)N2CCOCC2)ccc1Cl	-9	-38	30*	2	4	5
CN(C)[C@@H]1CCC[C@H]1OC(=O)C(c1ccccc1)c1ccccc1	-19	-14	20	-8	0	53*
Cc1cccc(NC(=O)COc2ccc(Br)cc2)n1	33*	3	1	-3	0	26
SMILES	CHRM5 PAM	M4 PAM	M4 antag	M5 ag	CHRM4 agonist	M5 antag
CCN1C(=O)[C@H]2[C@@H](c3ccc(-c4ccc(C(C)=O)cc4)cc3)N[C@@](Cc3ccccc3)(C(=O)OC)[C@H]2C1=O	-4	24*	-11	-1	2	-2
COC1=C(OC)C(=O)C(CCCCCCCCCCO)=C(C)C1=O	-19	-17	98*	4	10	40*
CN(C(=O)CCNC(=O)Cn1cnc2ccccc2c1=O)c1ccc(Br)cc1	0	-4	9	0	1	6
O=C(Nc1ccccc1Br)c1ccc(N2CCCC2=O)cc1	5	6	-10	0	2	0
CCOC(=O)c1cnc2c(Cl)cccc2c1NCCN(C)C	45*	12	5	-1	1	20
O=C(Nc1ccncc1)Nc1cccc(Cl)c1	-13	-6	4	9	15	31*
Cc1ccc(C(=O)NC2CC3CCCC(C2)N3C(=S)NCc2ccco2)cc1 (centres undefined)	2	21*	-14	-6	1	-14
Cn1c(COc2ccccc2)nnc1SCC(=O)Nc1nnc(C2CC2)s1	1	9	3	1	1	4
COc1ccccc1/C=C/C(=O)c1c2c(c(C)[nH]c1=O)CCCC2	4	-2	11	1	2	4
Cc1ccc(C2(c3ccc(C)cc3)CC2C(=O)NC(C)C)cc1 (centres undefined)	14	11	-17	5	-1	-5
CCCOc1ccc(C(=O)N2CCCC2C(=O)O)cc1 (centres undefined)	-2	19*	-6	2	3	-3
CSc1ccc(/C=c2\s/c(=C\C(=O)C(C)(C)C)n(CC(=O)NCCC3=CCCCC3)c2=O)cc1	0	9	3	0	3	-9
CCc1c(C)c2cc(Cl)c(O)c(CN3CCCC3)c2oc1=O	-3	-8	-10	-8	0	4
COc1ccc(OCc2nn3c(-c4ccco4)nnc3s2)cc1	-6	-1	-10	3	4	-2
CCN(CC)CCCNC(=O)c1cc(Cl)c(NC(=O)C2=C(C)OCCS2)cc1OC	0	1	-5	-7	1	2
Nc1nc(Nc2ccccc2F)sc1C(=O)c1ccccc1	6	2	-2	28*	1	-6
CC1(C)O[C@@H]2C[C@H]3[C@@H]4C[C@H](F)C5=CC(=O)C=C[C@]5(C)[C@@]4(F)[C@@H](O)C[C@]3(C)[C@]2(C(=O)CO)O1	2	5	-15	2	1	6
COc1ccc(CCNC(=O)Cn2c(=O)n(-c3ccc(C)c(F)c3)c(=O)c3sccc32)cc1OC	7	32*	3	-1	-2	-8
CCC(C(=O)NC1CCCCCC1)c1ccccc1 (centres undefined)	11	-22	-1	-9	0	-11
CCN(CC)C(=O)c1oc2ccc(S(=O)(=O)N3CCCCCC3)cc2c1C	-11	-6	5	3	11	9
